From PubChem
Shown are actives, neighbours in structure and some others; about 2.5% of the full set was active somewhere.
MEKK2wt PB1 HTS: raises or lowers MEK5 binding to wildtype human MEKK2 PB1 domain. Q9Y2U5. bead flow cytometry, Alexa488-MEK5 binding to MEKK2 WT; actives lie on both sides. binding response (% of control), % at 10 µM. hit rate 1.1% among 290,000. AID 1531; in the data active = binding response below about 67% or above about 130%
UCH37 DUB inh: inhibitors of human deubiquitinating enzyme UCH37; purified proteasome/UCH37, Ub-AMC cleavage fluorescence; inhibition, % (test concentration not listed); hit rate 0.33% among 330,000; AID 588478;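 active = mean inhibition over replicate wells above about 20%, limit read from the data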;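 note: 0% = compound-free wells with enzyme and 100% = wells lacking proteasome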
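Schedule: 30 min plus 25 min, room temperature / Material: human UCH37 within purified proteasomes / Technique: AMC fluorescence intensity at 355/460 nm / Buffer or medium: pH 7.4 Tris-HCl (50 mM) with ovalbumin, ATP-MgCl2, DTT / Controls: wells without proteasome as full block, compound-free enzyme plus substrate as uninhibited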
T cell HTS: T cell immune modulators affecting CD8 T cell-vesicle binding. hit rate 0.068% among 330,000. 2C CD8+ T cell-vesicle binding, flow cytometry; active compounds read low. response (vesicle binding), % at 7 µM. AID 2052;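 active = response, share of CD8 T cells binding vesicles, and their 90th percentile fluorescence all below set limits, cut at about 80% in these data, passing the limit was not always enough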;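 note: values below 100% mean blocked vesicle binding to the CD8+ T cells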
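Read-out – percent CD8+ FL2 mean versus row control · System – murine 2C transgenic CD8+ T lymphocytes · Times – 1.5 h cell–vesicle binding at 37 °C, then 20 min icy labelling · Control set – naked vesicles low, QL9 vesicles with vehicle high · Detection – cytometric PE anti-B7-1 and Alexa647 anti-CD8 signals after 1% paraformaldehyde fixation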
MEKK3 PB1 HTS: modulators (inhibitors or enhancers) of MEK5 binding to human MEKK3 PB1 domain | binding response (% of control), % at 10 µM | hit rate 1.4% among 290,000 | bead-based flow cytometry, Alexa488-MEK5 binding to MEKK3; actives lie on both sides; 0 = blocked by unlabeled MEK5, 100 = vehicle | Q99759;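 active = binding response more than 3 SD above or below the average of its plate-row segment, actives on both sides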;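 note: Alexa488 bead fluorescence after subtracting the streptavidin-only scavenger bead signal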
Target sequence (Q99759 whole entry, looked up, the tested form may be a part): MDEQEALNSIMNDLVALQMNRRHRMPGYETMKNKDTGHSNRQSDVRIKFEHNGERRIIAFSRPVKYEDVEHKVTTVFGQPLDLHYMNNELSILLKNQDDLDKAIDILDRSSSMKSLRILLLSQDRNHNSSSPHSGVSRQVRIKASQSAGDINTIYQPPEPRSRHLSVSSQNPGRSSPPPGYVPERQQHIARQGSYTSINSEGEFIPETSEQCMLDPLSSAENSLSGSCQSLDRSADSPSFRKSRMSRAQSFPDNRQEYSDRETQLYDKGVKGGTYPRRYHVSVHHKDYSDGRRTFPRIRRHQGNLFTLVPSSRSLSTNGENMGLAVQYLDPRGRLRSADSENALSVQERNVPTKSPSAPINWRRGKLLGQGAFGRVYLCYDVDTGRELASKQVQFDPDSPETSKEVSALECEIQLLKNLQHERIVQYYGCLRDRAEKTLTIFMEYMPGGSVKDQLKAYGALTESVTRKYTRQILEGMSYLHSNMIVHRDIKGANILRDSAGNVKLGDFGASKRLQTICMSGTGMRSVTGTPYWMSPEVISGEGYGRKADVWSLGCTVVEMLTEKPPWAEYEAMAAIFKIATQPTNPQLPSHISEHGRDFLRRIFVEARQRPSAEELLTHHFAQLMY
Rce1 inh: inhibitors of yeast Ras-converting enzyme | Q03530 | yeast membranes, quenched prenylated peptide cleavage fluorescence | calls only | hit rate 0.27% among 290,000 | AID 2563;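 active = fall in fluorescence gain of 50% or more versus controls, with final raw signal at or below 3038400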;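 note: plate controls were neutral control wells for no effect and wells lacking membranes for full effect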
MEKK2mut PB1 HTS: signal of MEK5 binding to mutant human MEKK2 PB1 domain. hit rate 0.35% among 290,000. bead flow cytometry, Alexa488-MEK5 binding to MEKK2 mutant. percent response, % at 10 µM; in the data active = percent response above about 24%, passing the limit was not always enough
MEKK2wt confirm: raises or lowers MEK5 binding to wildtype human MEKK2, retest; bead flow cytometry, Alexa488-MEK5 binding to MEKK2 WT; actives lie on both sides; binding response (% of control), % at 10 µM; hit rate 2.4% among 5,900; shares compounds with MEKK3 PB1 HTS; AID 1892; in the data active = binding response below about 16% or above about 210%; inactive = in between
MEKK2mut-MEK5: signal of MEK5 binding to mutant human MEKK2, retest. shares compounds with MEKK3 PB1 HTS. bead flow cytometry, Alexa488-MEK5 binding to MEKK2 mutant. percent response, % at 10 µM. hit rate 2% among 5,900; in the data active = percent response mostly above about 71%, no sharp cut-off; inactive = mostly below about 38%;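 note: higher means compound restores mutant binding toward wildtype level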
MEKK3 confirm: confirmation of inhibitors of MEK5 binding to human MEKK3; shares compounds with MEKK3 PB1 HTS; bead flow cytometry, Alexa488-MEK5 binding to MEKK3; active compounds read low; binding response (% of control), % at 10 µM; hit rate 1.8% among 5,900; AID 1894;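 active = binding response below 72% of control, or above a set upper limit, though filed actives all read lower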;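 note: 100% = DMSO only wells and 0% = binding blocked by excess unlabeled MEK5; lower values mean stronger disruption of MEK5 binding to MEKK3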
* = called active by the depositor; i = inactive; x = no result shown; + = active, no number; [ ] = remark or other dose.

SMILES | MEKK2wt PB1 HTS | UCH37 DUB inh | T cell HTS | MEKK3 PB1 HTS | Rce1 inh | MEKK2mut PB1 HTS | MEKK2wt confirm | MEKK2mut-MEK5 | MEKK3 confirm
CCN(CC)CCNC(C(=O)Nc1cc(C(F)(F)F)ccc1Cl)c1ccccc1 (stereo not drawn) | 106.0 | 0.6 | 299.0 | 143.0* | i | 0.0 | 111.0 | 7.0 | 103.0
O=C(C[n+]1ccccc1)N/N=C/c1ccccc1Cl | x | x | 392.7 | x | x | x | x | x | x
Cc1ccc(NC(CSC(N)=O)=NS(=O)(=O)c2ccc(C)cc2)cc1 | x | -0.4 | x | x | x | x | x | x | x
O=C(COc1ccccc1)Nc1cccc(-c2nn[nH]n2)c1 | 100.0 | 2.1 | 362.3 | 100.0 | i | -5.0 | x | x | x
CN(C)N=Cc1cn(-c2ccccc2)nc1-c1cccnc1 | x | 0.5 | x | x | x | x | x | x | x
Cc1cccc(N2C(=O)c3cccc(Oc4ccc(Cl)cc4)c3C2=O)c1 | 104.0 | 2.6 | 503.0 | 130.0* | i | 0.0 | 99.0 | -4.0 | 104.0
NCCCCCC(=O)NN=Cc1ccc2nccnc2c1 | x | 6.6 | x | x | x | x | x | x | x
CC(=NNC(=O)c1cc(C)nc2ccccc12)c1ccncc1 | x | 1.8 | x | x | x | x | x | x | x
CCOc1cc(C=NNC(=O)c2ccc(=O)n(C)c2)ccc1O | x | 8.5 | x | x | x | x | x | x | x
Cc1ccc2ncnc(NCCCN3CCOCC3)c2c1 | 103.0 | -0.5 | 850.9 | 100.0 | i | 0.0 | x | x | x
O=C(NN=Cc1ccccc1OCc1ccccc1Cl)c1cccnc1 | x | 1.9 | x | x | x | x | x | x | x
COC(=O)c1sccc1NC(=O)c1ccc(C)o1 | -1.0*[inhibitor] | 5.0 | 203.5 | 0.0*[inhibitor] | i | -21.0 | 92.0 | -2.0 | 99.0
Cc1ccc(C=Nn2cnc3sc(-c4ccccc4)cc3c2=O)o1 | x | 1.0 | x | x | x | x | x | x | x
O=C(NCc1ccco1)NC12CC3CC(CC(C3)C1)C2 | 91.0 | 0.2 | 301.0 | 81.0*[inhibitor] | i | -13.0 | 98.0 | 0.0 | 97.0
Cc1ccccc1OCc1n[nH]c(=S)n1-c1cccc(Cl)c1 | 111.0 | 4.4 | 459.4 | 112.0 | i | 24.0* | 103.0 | -2.0 | 102.0
CN1CCN(/N=C/c2ccc(N(c3ccccc3)c3ccccc3)cc2)CC1 | 153.0* | x | 371.8 | 106.0 | i | 16.0 | 151.0 | 34.0 | 98.0
Cc1coc2c1C(=O)C(=O)c1c-2ccc2c1CCCC2(C)C | 99.0 | 7.1 | 347.4 | 96.0 | i | 0.0 | x | x | x
O=C(c1cccc([N+](=O)[O-])c1)N1CCN(c2ncccn2)CC1 | 98.0 | 4.2 | 559.6 | 106.0 | i | 32.0* | 101.0 | -4.0 | 100.0
Cc1cccc(C(=O)Nc2cccc(OC(=O)c3cccc(C)c3)c2)c1 | 115.0 | -4.7 | 169.7 | 109.0 | i | 12.0 | x | x | x
CN(C)CCNC(=O)c1c(NC(=O)c2ccccc2)sc2c1CCCC2 | 148.0* | -0.1 | 884.8 | 109.0 | i | 14.0 | 134.0 | 18.0 | 106.0
CCOC(=O)c1ccc(N2Cc3ccccc3C2=NC(=O)c2cccc([N+](=O)[O-])c2)cc1 | x | 5.9 | 984.5 | x | x | x | x | x | x
CC(C)OC(=O)C(NC(=O)c1ccccc1)=C1CCCCC1 | 113.0 | 1.9 | 470.7 | 122.0* | i | 6.0 | 96.0 | 0.0 | 102.0
Cc1cc(C(=O)COC(=O)CNS(=O)(=O)c2ccc3ccccc3c2)c(C)n1-c1ccccc1 | 102.0 | 4.4 | 600.0 | 164.0* | i | 0.0 | 99.0 | 1.0 | 107.0
O=C(NN=Cc1ccc([N+](=O)[O-])o1)c1cc(-c2ccc(-c3ccccc3)cc2)nc2ccccc12 | x | 1.6 | x | x | x | x | x | x | x
CC1=CC2=NC(=O)CC(C)(C(=O)N(CC(=O)NC3CCCC3)c3cc(C)cc(C)c3)N2C=C1 (stereo not drawn) | 128.0 | -62.1 | 187.5 | 150.0* | i | 6.0 | 104.0 | 8.0 | 103.0
SMILES | MEKK2wt PB1 HTS | UCH37 DUB inh | T cell HTS | MEKK3 PB1 HTS | Rce1 inh | MEKK2mut PB1 HTS | MEKK2wt confirm | MEKK2mut-MEK5 | MEKK3 confirm
c1ccc(COc2ccc(-c3sc(Nc4ccccc4)n[n+]3-c3ccccc3)cc2)cc1 | 221.0* | x | 367.3 | 109.0 | i | 38.0* | 185.0 | 55.0 | 110.0
Cc1ccc(S(=O)(=O)N=C(c2ccc(F)cc2)n2c(C)nc3ccccc32)cc1 | x | 0.8 | x | x | x | x | x | x | x
COc1ccc2oc(=O)c(C(=O)NCC3CCCO3)cc2c1 (stereo not drawn) | 94.0 | -425.8 | 278.3 | 82.0*[inhibitor] | i | -7.0 | 101.0 | -6.0 | 98.0
c1cc2c(cc1C1CCCCC1)c1c3n2CCN=C3CCC1 | 135.0* | 0.0 | 360.9 | 83.0 | i | 19.0 | 115.0 | 8.0 | 103.0
COc1ccc2ccccc2c1CNC(C)c1ccccc1 (stereo not drawn) | 118.0 | 2.8 | 269.7 | 104.0 | i | 5.0 | x | x | x
C#CCOCCOCCOCCNc1nc(N2CCN(C(=O)[C@H]([C@@H](C)CC)n3cc([C@@H](N)Cc4ccc(O)cc4)nn3)CC2)nc(N2CCN(C(=O)[C@H](CCCCN)n3cc([C@@H](N)C(C)CC)nn3)CC2)n1 (stereo partly drawn) | 176.0* | 4.3 | 400.4 | 117.0 | i | 48.0 | 137.0 | 17.0 | 103.0
O=C(Nc1ccc(S(=O)(=O)N2CCCCC2)cc1)c1ccc(CN2CCOCC2)cc1 | 89.0 | 2.2 | 584.4 | 74.0*[inhibitor] | i | 5.0 | 104.0 | 2.0 | 107.0
COc1ccccc1NC(=O)C(=O)N/N=C/c1ccc([N+](=O)[O-])s1 | 60.0*[inhibitor] | x | x | 63.0*[inhibitor] | i | -21.0 | 120.0 | 10.0 | 103.0
